System: MS2 coat protein
Test: apparent Kd, MS2 coat protein; higher = weaker binding; RNA-MaP array; FMN 200 µM where present
Outline: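 Stalled E. coli RNA polymerase produced the designs on Illumina sequencing-chip clusters. SNAP-549-labelled MS2 coat protein was added from 0.7 or 1.5 nM, doubling to 3 µM, without and then with constant ligand, in 100 mM Tris-HCl pH 7.5, 80 mM KCl, 4 mM MgCl2, BSA, DTT, yeast tRNA and Tween-20. The apparent Kd is the median of filtered per-cluster fits of green signal normalised to red-channel RNA signal and control-cluster median Fmax.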

[1] = designed as: OFF switch for flavin mononucleotide, no ligand
[2] = ligand present: flavin mononucleotide, designed as: OFF switch for flavin mononucleotide
[3] = designed as: ON switch for flavin mononucleotide, no ligand
[4] = ligand present: flavin mononucleotide, designed as: ON switch for flavin mononucleotide

## UUGUUACAUGAGGAUCACCCAUGUGAGGAUAUGUGUAUCCCUAAAAAAGUGUGGGACCACAGAAGGUACUUGGA
[1]
  apparent Kd: 54.6 nM
[2]
  apparent Kd: 68.1 nM

## UUGUUAUAUGUAGGAUAUGCAUAUUAUUAUUAUGCAGAAGGACAUGAGGAUCACCCAUGUAUAUUAUUAUUAUAUAUUAUAUAU
[1]
  apparent Kd: 28.3 nM
[2]
  apparent Kd: 41.6 nM

## UUGUUCCAUGUAGGAUAUGCAUAUUCUUAUUAUGCAGAAGGACAUGAGGAUCACCCAUGUAUGUUAUUAUUAUAUGUUACAUGU
[1]
  apparent Kd: 72.3 nM
[2]
  apparent Kd: 392 nM

## UUUAAACAUGAGGAUCACCCAUGUUUUUUUAUGGGAGGAUAUCUAAGUUAAUUAUAUUAAGGAGAAGGCCUAUUUU
[3]
  apparent Kd: 146 nM
[4]
  apparent Kd: 26.7 nM

## UUUAAAGGCACAUGAGGAUCACCCAUGUCCGGUACUAACAGACAGGAUAUGCAAGAUCCACUCAUGCAGAAGGGUCUGGCUUUU
[3]
  apparent Kd: 463 nM
[4]
  apparent Kd: 79.7 nM

## UUUAACUGCUAGAAGGGUGACAUGAGGAUCACCCAUGUGCUAGGCGUGCAUAAGCACCCUUAGCCACAGGAUAUAGUAGUUGAC
[3]
  apparent Kd: 112 nM
[4]
  apparent Kd: 64.5 nM

## UUUAAUUAGUAGAAGGACGGAGAGUAAGAAGUCGUAGGAUAUACAUAAGACAUGAGGAUCACCCAUGUGUGUAUGUUGGGUAGG
[1]
  apparent Kd: 6.57 nM
[2]
  apparent Kd: 7.72 nM

## UUUAAUUUAAUUAAGAUCACAUGAGGAUCACCCAUGUAUAUAUAGGAUAUCAGCUCGAAUAGAGCUGAGAAGGAUAUAUACAUA
[1]
  apparent Kd: 69.3 nM
[2]
  apparent Kd: 36.2 nM

## UUUACAUGAGGAUCACCCAUGUCUGUCACACGGAGGUGCAAUCAGGAUAUGAUCUCAAGAAUGAAUUAGAAGGGAUAGGGAGGG
[3]
  apparent Kd: 187 nM
[4]
  apparent Kd: 234 nM

## UUUACUUACGAAGGAUAUGGUUACAUGAGGAUCACCCAUGUAUGUAUAAUGAUCUAGUAUUUUAACCAGAAGGUCGUGAUUAUU
[1]
  apparent Kd: 39.3 nM
[2]
  apparent Kd: 64.6 nM

## UUUAUAUUCAGAGGAUAUUGAUGUUGUAUUUUACAAGAAGGCUGUUUGUUUUGUAAUGUUAUUAUACAUGAGGAUCACCCAUGU
[3]
  apparent Kd: 20.6 nM
[4]
  apparent Kd: 17.3 nM

## UUUAUGUCAGGAUAUACAUGAGGAUCACCCAUGUAUAUCUUAAAGUAUACAUGGAAAUGUAGAAGGGACGUCCU
[1]
  apparent Kd: 15.1 nM
[2]
  apparent Kd: 17.1 nM

## UUUAUUAGUUAGAAGGCUUGAUGAAUUACAAUGGACAUGAGGAUCACCCAUGUGUAUUCAUGUCAAGAGGAUAUAGUCAUAUAU
[3]
  apparent Kd: 39.1 nM
[4]
  apparent Kd: 17.7 nM

## UUUAUUUCGGCAGGAUAUACAUGUAUAUAUAUUCCCUCAUAUCUUAUUACAUGAGGAUCACCCAUGUAGAAGGGCCUUCUUCUC
[1]
  apparent Kd: 206 nM
[2]
  apparent Kd: 160 nM

## UUUAUUUUUAGAGGAUAUAUUGUGUGUGAGAGAAUAGAAGGCUAAACAUACAUGAACAUGAGGAUCACCCAUGUCACCCAUGUU
[3]
  apparent Kd: 78.2 nM
[4]
  apparent Kd: 54.9 nM

## UUUCAGUCAGGAUAUCGUUAAUUUAAUUGUUUGUUUUAGUUCGAGAAGGGACAUGAGGAUCACCCAUGUAAUUU
[1]
  apparent Kd: 33.1 nM
[2]
  apparent Kd: 51.3 nM

## UUUCCACAUGAGGAUCACCCAUGUGAGGAUAUGGAGCGCGACCGCGCGGUCGCGUACACCAGAAGGCGCAUGAU
[1]
  apparent Kd: 31.9 nM
[2]
  apparent Kd: 91 nM

## UUUCCGCGAGGAUAUACGGGCUGUGCUUUUCAUUUCUUACAACAUGAGGAUCACCCAUGUAGAAGGUGCUUCUU
[1]
  apparent Kd: 208 nM
[2]
  apparent Kd: 196 nM

## UUUCGGCAUGUAGGAUAUGGAUCCGAUUAGGAUUUAGAAGGACAUGAGGAUCACCCAUGUGCAUUUAAUUGGUCAUUACCGUUU
[1]
  apparent Kd: 58.5 nM
[2]
  apparent Kd: 95.2 nM

## UUUCUGUGAGGAUAUCAGUAGUAAAUAAAUAAAAUUACUACUGAGAAGGCACAUGAGGAUCACCCAUGUUCCUU
[1]
  apparent Kd: 12.2 nM
[2]
  apparent Kd: 29.7 nM

## UUUGACCUAGGAUAUACAUGAGGAUCACCCAUGUUCCGGUGGGUUAACGACAACCUCAGUAGAAGGAGGAGCUU
[1]
  apparent Kd: 31.8 nM
[2]
  apparent Kd: 58.9 nM

## UUUGACGUCGUAGGAUAUGUAGGAUAUUCCUACAUGAGGAUCACCCAUGUUGACAUGGAAGAAGGACAGAAGGACGAUGUCCAU
[3]
  apparent Kd: 304 nM
[4]
  apparent Kd: 5.56 nM

## UUUGAUGUUGAGGAUAUGCUUUUUUUUAUUAUAGCAGAAGGCGAUACAUGAGGAUCACCCAUGUUCAUGGCUUU
[1]
  apparent Kd: 12.8 nM
[2]
  apparent Kd: 15.5 nM

## UUUGCAUGACGAGGAUAUCAUUUAUUUCUUGAUUGAGAAGGCGUUCUUUUUAAUACCUAACAUGAGGAUCACCCAUGUGACAGU
[3]
  apparent Kd: 17.9 nM
[4]
  apparent Kd: 13.2 nM

## UUUGUAAUGUCAGGAUAUAUUAUAAGUCAGACUGUAGAAGGGAUAAUUAUACUCAUGUACAUGAGGAUCACCCAUGUUAAAUAU
[3]
  apparent Kd: 97.1 nM
[4]
  apparent Kd: 53.2 nM

## UUUGUUGUUGUGAGGAUAUCGUUGAUUUUUUGAAACGAGAAGGCACAUGAGGAUCACCCAUGUUUGUUGUUGGU
[1]
  apparent Kd: 66.2 nM
[2]
  apparent Kd: 248 nM

## UUUGUUUAUGUGAGGAUAUACUGUUUGUAUUGAUUGUAGAAGGUACAUGAGGAUCACCCAUGUUUUGUAUUUAU
[1]
  apparent Kd: 18.8 nM
[2]
  apparent Kd: 19.4 nM

## UUUGUUUGCGGAGGAUAUAUAAGUGGAUCACCCAUAGAAGGCCGAACAUGAGGAUCACCCAUGUUACAUGAGGAUCACCCAUGU
[1]
  apparent Kd: 45.8 nM
[2]
  apparent Kd: 51.5 nM

## UUUUAACAUGAGGAUCACCCAUGUGAGGAUAUCGAAAUUUAUAUUAAUAUUAAUAAAACGAGAAGGCACAUUUU
[1]
  apparent Kd: 82.2 nM
[2]
  apparent Kd: 90.1 nM

## UUUUAACAUGAGGAUCACCCAUGUGAGGAUAUCGAAAUUUAUAUUAAUAUUAAUAAAUCGAGAAGGCACAUUUU
[1]
  apparent Kd: 117 nM
[2]
  apparent Kd: 127 nM

## UUUUAACAUGAGGAUCACCCAUGUGAGGAUAUCGAAAUUUAUAUUAAUAUUAUUAUAUCGAGAAGGCACAUUUU
[1]
  apparent Kd: 92.3 nM
[2]
  apparent Kd: 91.3 nM

## UUUUAACAUGAGGAUCACCCAUGUGAGGAUAUCGAAAUUUAUAUUAAUAUUAUUUAAACGAGAAGGCACAUUUU
[1]
  apparent Kd: 65.2 nM
[2]
  apparent Kd: 87 nM

## UUUUAACAUGAGGAUCACCCAUGUGAGGAUAUCGAAAUUUAUAUUAAUAUUAUUUUAUCGAGAAGGCACAUUUU
[1]
  apparent Kd: 96.1 nM
[2]
  apparent Kd: 124 nM

## UUUUAACAUGAGGAUCACCCAUGUGAGGAUAUCGAAAUUUAUAUUAAUAUUUAUAUAACGAGAAGGCACAUUUU
[1]
  apparent Kd: 68.4 nM
[2]
  apparent Kd: 90.1 nM

## UUUUAACAUGAGGAUCACCCAUGUGAGGAUAUCGAAAUUUAUAUUAAUAUUUAUUUAACGAGAAGGCACAUUUU
[1]
  apparent Kd: 96.4 nM
[2]
  apparent Kd: 88.4 nM

## UUUUAACAUGAGGAUCACCCAUGUGAGGAUAUCGAAAUUUAUAUUAAUAUUUAUUUAUCGAGAAGGCACAUUUU
[1]
  apparent Kd: 115 nM
[2]
  apparent Kd: 135 nM

## UUUUAACAUGAGGAUCACCCAUGUGAGGAUAUCGAAAUUUAUAUUAAUAUUUUUAAUACGAGAAGGCACAUUUU
[1]
  apparent Kd: 47.2 nM
[2]
  apparent Kd: 73.6 nM

## UUUUAACAUGAGGAUCACCCAUGUGAGGAUAUCGAAAUUUAUAUUAAUAUUUUUAUAUCGAGAAGGCACAUUUU
[1]
  apparent Kd: 92.8 nM
[2]
  apparent Kd: 78.4 nM

## UUUUAACAUGAGGAUCACCCAUGUGAGGAUAUCGAAAUUUAUAUUUAUAUUUAUUAAUCGAGAAGGCACAUUUU
[1]
  apparent Kd: 132 nM
[2]
  apparent Kd: 162 nM

## UUUUAACAUGAGGAUCACCCAUGUGAGGAUAUCGAUUUUUUUAUUAAUAUUAAUAAAACGAGAAGGCACAUUUU
[1]
  apparent Kd: 76.2 nM
[2]
  apparent Kd: 75.9 nM

## UUUUACAUAGGAUAUAGUUUCUUUUACAUGAGGAUCACCCAUGUCUCUCCUCUCUCUCUUCUAGAAGGAUGUUUCU
[1]
  apparent Kd: 80.1 nM
[2]
  apparent Kd: 72 nM

## UUUUACGUUUCGUAGCAGUGUCAUCGAGAAGGCCCUGACAUGAGGAUCACCCAUGUUGUUACAUGGGAGGAUAUCGAUGAUUUU
[3]
  apparent Kd: 16.4 nM
[4]
  apparent Kd: 5.21 nM

Source: the EternaBench riboswitch data
